Measurements pooled from the literature.
Compare with care: the assays were run in different laboratories.
TAF1 BD2: Transcription initiation factor TFIID subunit 1, BD2 (TAF1, Homo sapiens, UniProt P21675)
MAP3K9: Mitogen-activated protein kinase kinase kinase 9 (MAP3K9, Homo sapiens, UniProt P80192)
DRD1: D(1A) dopamine receptor (DRD1, Homo sapiens, UniProt P21728)
SIRT3: NAD-dependent protein deacetylase sirtuin-3, mitochondrial (SIRT3, Homo sapiens, UniProt Q9NTG7)
PTGS1: Prostaglandin G/H synthase 1 (PTGS1, Ovis aries, UniProt P05979)

Structure (SMILES) | target | read-out | action | method | tested at | measurement | result
Oc1ccc(-c2nc(-c3ccncc3)c(-c3ccc(F)cc3)[nH]2)cc1 | TAF1 BD2 | thermal stability |  | DSF | 10 µM | ΔTm | -0.06 °C
CCCOc1ccc(OC)c(F)c1C(=O)c1ccc(C(=O)N[C@@H]2CNC[C@H]2NC(=O)c2ccc3[nH]ncc3c2)cc1 | Serine/threonine-protein kinase MRCK alpha (CDC42BPA, Homo sapiens, UniProt Q5VT25) | enzyme activity | inhibitor |  | 10 µM | remaining activity | -3%
C[S+]([O-])c1ccc(-c2nc(-c3ccncc3)c(-c3ccc(F)cc3)[nH]2)cc1 (stereo not drawn) | Transcription initiation factor TFIID subunit 1, BD1 (TAF1, Homo sapiens, UniProt P21675) | thermal stability |  | DSF | 10 µM | ΔTm | -0.19 °C
Cc1nn(CC(F)(F)F)cc1Nc1ncc(Br)c(NCCCNC(=O)C2CCC2)n1 | MAP3K9 | enzyme activity | inhibitor | radiometric | 1 µM | remaining activity | 21%
COc1cc(NC(C)=O)c(Cl)cc1C(=O)Nc1nccs1 | DRD1 | cell-free assay |  |  | 10 µM | inhibition | -7.2%
Cc1cc2c(cc1N1C(=O)c3cccc4c(Cl)ccc(c34)C1=O)n(C)c(=O)n2C | Transcription initiation factor TFIID subunit 1-like, BD1 (TAF1L, Homo sapiens, UniProt Q8IZX4) | thermal stability |  | DSF | 10 µM | ΔTm | -0.2 °C
Oc1cccc(Nc2nc(-c3ccc(F)cc3F)cs2)c1 | DRD1 | cell-free assay |  |  | 10 µM | inhibition | 21.2%
NS(=O)(=O)c1ccc(Nc2nc(-c3ccc(F)cc3)c3ccccc3n2)cc1 | Peregrin (BRPF1, Homo sapiens, UniProt P55201) | binding |  | competition with immobilised ligand | 1 µM | remaining binding | 76%
Nc1ncnc2occ(-c3ccc(NC(=O)Nc4cc(C(F)(F)F)ccc4F)cc3)c12 | Mitogen-activated protein kinase kinase kinase 6 (MAP3K6, Homo sapiens, UniProt O95382) | cell-free assay | inhibitor |  | 20 µM | remaining signal | 20%
CCCCCC1CC(=O)c2cc(C)cc(C)c2O1 (stereo not drawn) | SIRT3 | enzyme activity | inhibitor | fluorescence | 200 µM | inhibition | 2.4%
CCCCC#CCNC(=O)c1ccccc1SC(C)=O | PTGS1 | enzyme activity | inhibitor |  |  | kinact | 0.000367 s⁻¹
O=C(NCCCNc1nc(Nc2cccc(NC(=O)N3CCCC3)c2)ncc1Br)C1CCC1 | MAP3K9 | enzyme activity | inhibitor | radiometric | 1 µM | remaining activity | 0%
CN(C)C1CCN(CC#Cc2nn(C3CCCC3)c3nc(NCc4ccccc4)ncc23)C1 (stereo not drawn) | Activin receptor type-1B (ACVR1B, Homo sapiens, UniProt P36896) | enzyme activity | inhibitor | FRET | 1 µM | inhibition | 5%
Cc1nn(CC(F)(F)F)cc1Nc1nccc(NCCCNC(=O)C2CCC2)n1 | Serine/threonine-protein kinase MARK1 (MARK1, Homo sapiens, UniProt Q9P0L2) | enzyme activity | inhibitor | radiometric | 1 µM | remaining activity | 108%
CCCCCC1CC(=O)c2ccccc2O1 (stereo not drawn) | SIRT3 | enzyme activity | inhibitor | fluorescence | 200 µM | inhibition | 0.8%
CCCCCCNC(=O)c1ccccc1SC(C)=O | PTGS1 | enzyme activity | inhibitor | mass spectrometry |  | kinact | 0.0103 s⁻¹
CCCCCC1CC(=O)c2cccc(Br)c2O1 (stereo not drawn) | SIRT3 | enzyme activity | inhibitor | fluorescence | 200 µM | inhibition | 6.7%
Cc1cnc(Nc2ccc(OCCN3CCCC3)cc2)nc1Nc1cccc(S(=O)(=O)NC(C)(C)C)c1 | TAF1 BD2 | thermal stability |  | DSF | 10 µM | ΔTm | 0.28 °C
